Source: PubChem (The Scripps Research Institute Molecular Screening Center)
This is a sample that favours compounds with a hit; in the whole collection about 1.8% have one here.
SIAE primary: human SIAE inhibitors, primary screen, biochemical, fluorescence polarization, FP-Rh probe, 1536-well HTS; Sialate O-acetylesterase (Homo sapiens), Q9HAT2; SIAE FP-Rh probe binding; inhibition, % at 9.66 µM; actives 0.69% (n = 370,000);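 active means inhibition above a cutoff: mean of compounds within the control limits plus 3 SD of those, cut at about 17% in these data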;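 further: 0% = plate median of compound wells and 100% = probe without SIAE protein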
HTRA1 inhibitor: HTRA1 serine protease inhibitors, primary screen, biochemical, fluorescence polarization, HTS | Q92743 | recombinant HTRA1, FP-rhodamine activity-based probe | inhibition, % at 5.96 µM | actives 0.5% (n = 340,000) | AID 504803, 2011; in the data active means inhibition above about 36%;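 further: 0% = enzyme with DMSO and 100% = wells lacking enzyme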
Tn6 DDE FP: inhibitors of Tn6 peptide binding to fibrin DD(E), primary screen, biochemical, fluorescence polarization, human fibrin, Tn6 probe | Fibrin DD(E) TRITC-Tn6 fluorescence polarization displacement | inhibition, % at 8.3 µM | actives 0.21% (n = 370,000) | AID 720509, 2013;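 active means inhibition above a per-campaign cutoff: mean of compounds within control limits plus 3 SD, cut at about 15% in these data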;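 further: 0% = median of all compound wells on the plate and 100% = blocking peptide control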
Target sequence (P02675 whole entry, looked up): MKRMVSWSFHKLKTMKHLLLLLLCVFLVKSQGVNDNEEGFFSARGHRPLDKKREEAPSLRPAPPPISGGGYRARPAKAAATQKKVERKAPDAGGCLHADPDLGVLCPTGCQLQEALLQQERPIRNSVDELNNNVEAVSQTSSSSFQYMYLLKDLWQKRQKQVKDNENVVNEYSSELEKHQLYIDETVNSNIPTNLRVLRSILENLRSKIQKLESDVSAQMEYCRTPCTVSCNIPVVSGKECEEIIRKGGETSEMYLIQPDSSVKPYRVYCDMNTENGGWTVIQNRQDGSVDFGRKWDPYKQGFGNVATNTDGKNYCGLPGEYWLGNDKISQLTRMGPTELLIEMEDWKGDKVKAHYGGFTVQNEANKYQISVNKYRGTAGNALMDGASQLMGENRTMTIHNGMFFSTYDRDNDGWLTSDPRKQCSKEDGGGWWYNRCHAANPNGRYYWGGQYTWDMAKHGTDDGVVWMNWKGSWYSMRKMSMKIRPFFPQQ
mABHD4 FP: ABHD4 inhibitors, primary screen, biochemical, fluorescence polarization, mouse. (Lyso)-N-acylphosphatidylethanolamine lipase (Mus musculus), Q8VD66. purified mABHD4, FP-Rh probe fluorescence polarization. inhibition, % at 8.92 µM. actives 0.54% (n = 370,000). AID 720543, 2013;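 active means inhibition exceeding the mean over every tested compound plus 3 SD, cut at about 30% in these data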;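 further: 0% = plate median of compound wells and 100% = S159A mutant with DMSO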
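system = mouse ABHD4 enzyme, wild type | medium = HEPES pH 7.0, NaCl, Pluronic buffer | also added = FP-Rh probe | incubation = Enzyme–compound pre-incubation 45 min, then probe 60 min, both 25 °C | technique = fluorescence polarization, excitation 525 nm, emission 598 nm, BODIPY TMR filters | controls = S159A mutant high control, sample median low control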
TCR CD3 inh: inhibitors of human TCR-CD3 interaction, primary screen, biochemical, fluorescence, TAMRA-labeled TCR probe | inhibition, % at 9.4 µM | actives 0.37% (n = 360,000) | AID 651800, 2012; in the data active means inhibition above about 19%;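 further: recombinant mutant TCR 2C K166C tagged with TAMRA read by polarization; 0% = receptor in buffer alone and 100% = receptor with positive control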
Tn7 DDE FP: inhibitors of Tn7 peptide binding to fibrin DD(E), primary screen, biochemical, fluorescence polarization, human fibrin, Tn7 probe; Fibrinogen beta chain (Homo sapiens), P02675; actives 0.13% (n = 370,000); FP displacement of FITC-Tn7 peptide from fibrin DD(E); 0% = median of compound wells per plate; inhibition, % at 8.3 µM;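 active means inhibition above the mean of compounds falling within the control limits plus 3 SD of them, cut at about 14% in these data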;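 further: 0% = plate median of compound wells and 100% = 10 µM Aha-Tn7 peptide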
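Assay system: Human fibrin DD(E) protein | Medium: Tris buffer with calcium and detergent, pH 7.8 | Reagent: 0.1 µM fluorescent Tn7 | Compound dosing: Single point at 8.3 µM | Times: 10 min preincubation, 3 h with tracer, room temperature | Detection: Fluorescence polarization of the labelled Tn7 tracer | Controls: Aha-Tn7 high control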
SIAE confirm: human SIAE inhibitors, retest, confirmation, biochemical, fluorescence polarization, FP-Rh probe, triplicate; shares compounds with SIAE primary; SIAE FP-Rh activity-based probe; inhibition, % at 9.66 µM; actives 13% (n = 2,300);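 active means mean inhibition of the replicates above the hit cutoff set in the primary screen, cut at about 17% in these data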;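 further: 0% = SIAE with DMSO and probe and 100% = probe without SIAE; inhibitors lower polarization as more probe stays unbound to SIAE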
An asterisk follows results filed as active.

Screening CCCCN(CC)C(=O)c1cc2cc3ccc(OC)cc3nc2o1 returned SIAE primary 2.5, HTRA1 inhibitor -51.1, Tn6 DDE FP -5.3, mABHD4 FP 1.2, TCR CD3 inh -0.6 and Tn7 DDE FP 3.7.
CN(C)c1ccc(-c2csc(C(O)c3ccc(F)c(F)c3)n2)cc1 (stereo not drawn) was read as SIAE primary 17.1*, Tn6 DDE FP -0.9, mABHD4 FP 3.8, TCR CD3 inh 2.7, Tn7 DDE FP 7.0 and SIAE confirm 2.3.
N/C(=N\OC(=O)c1ccc2c(c1)OCO2)c1ccc(Cl)cc1 was read as SIAE primary 12.5, HTRA1 inhibitor 4.1, Tn6 DDE FP -1.1, mABHD4 FP 7.4, TCR CD3 inh -4.4 and Tn7 DDE FP 1.5.
Cc1cc(C)n2nc(SCc3nnc(-c4ccccc4Br)o3)nc2n1 was read as SIAE primary 21.9*, HTRA1 inhibitor 2.4, Tn6 DDE FP 0.5, mABHD4 FP 1.2, TCR CD3 inh 4.4, Tn7 DDE FP 8.5 and SIAE confirm 0.7.
For CC(NC(=O)c1ccco1)c1nc(-c2ccc(Cl)cc2)no1 (stereo not drawn) the results were SIAE primary -0.8, HTRA1 inhibitor -0.8, Tn6 DDE FP 3.9, mABHD4 FP -6.5, TCR CD3 inh 3.9 and Tn7 DDE FP 2.6.
For O=C1C[C@@H](c2ccccc2)N=C2N(Cc3ccc4c(c3)OCO4)C/C(=C/c3ccccc3)N12 the results were SIAE primary 5.6, Tn6 DDE FP -0.3, mABHD4 FP -14.7 and Tn7 DDE FP -0.7.
COc1ccc(OCc2cc(C(=O)NCC(C)Oc3cccnc3)no2)c(Cl)c1 (stereo not drawn) was read as SIAE primary -3.8, HTRA1 inhibitor -9.8, Tn6 DDE FP 4.5, mABHD4 FP -14.2, TCR CD3 inh -3.9 and Tn7 DDE FP 3.6.
For O=C(Nc1ccc(F)cc1)Nc1cc(S(=O)(=O)N2CCOCC2)ccc1N1CCCC1 the results were SIAE primary 20.2*, HTRA1 inhibitor -1.3, Tn6 DDE FP 0.7, mABHD4 FP 2.3, TCR CD3 inh 0.0, Tn7 DDE FP 0.7 and SIAE confirm 17.4*.
`CC(=O)Nc1ccc(OCC(O)Cn2c(CO)nc3ccccc32)cc1` (stereo not drawn) gave SIAE primary 1.4, HTRA1 inhibitor 4.7, Tn6 DDE FP 0.5, mABHD4 FP -2.5, TCR CD3 inh -1.6 and Tn7 DDE FP -7.6.
Screening Oc1ccc(C(=S)N2CCCCCC2)cc1 returned SIAE primary 22.9*, HTRA1 inhibitor 1.7, Tn6 DDE FP 4.2, mABHD4 FP -3.9, TCR CD3 inh 6.9, Tn7 DDE FP 7.7 and SIAE confirm 0.2.
For CC(C)C(=O)c1cn(CC(=O)O)c2ccccc12 the results were SIAE primary 18.9*, HTRA1 inhibitor -4.0, Tn6 DDE FP 5.2, mABHD4 FP -6.8, TCR CD3 inh 7.3, Tn7 DDE FP -0.7 and SIAE confirm 5.4.
Screening CC(=O)Nc1ccc(S(=O)(=O)Nc2ccc(Cl)cn2)cc1 returned SIAE primary 87.7*, HTRA1 inhibitor -2.3, Tn6 DDE FP 0.8, mABHD4 FP -0.9, TCR CD3 inh 9.0, Tn7 DDE FP -2.7 and SIAE confirm 2.7.
